Experimental data of several laboratories.
Lines come from different studies, so protocols differ.
Target: Serine/threonine-protein kinase ULK1 (ULK1, Homo sapiens, UniProt O75385)
Sequence (O75385 1-1050, as in one of the studies): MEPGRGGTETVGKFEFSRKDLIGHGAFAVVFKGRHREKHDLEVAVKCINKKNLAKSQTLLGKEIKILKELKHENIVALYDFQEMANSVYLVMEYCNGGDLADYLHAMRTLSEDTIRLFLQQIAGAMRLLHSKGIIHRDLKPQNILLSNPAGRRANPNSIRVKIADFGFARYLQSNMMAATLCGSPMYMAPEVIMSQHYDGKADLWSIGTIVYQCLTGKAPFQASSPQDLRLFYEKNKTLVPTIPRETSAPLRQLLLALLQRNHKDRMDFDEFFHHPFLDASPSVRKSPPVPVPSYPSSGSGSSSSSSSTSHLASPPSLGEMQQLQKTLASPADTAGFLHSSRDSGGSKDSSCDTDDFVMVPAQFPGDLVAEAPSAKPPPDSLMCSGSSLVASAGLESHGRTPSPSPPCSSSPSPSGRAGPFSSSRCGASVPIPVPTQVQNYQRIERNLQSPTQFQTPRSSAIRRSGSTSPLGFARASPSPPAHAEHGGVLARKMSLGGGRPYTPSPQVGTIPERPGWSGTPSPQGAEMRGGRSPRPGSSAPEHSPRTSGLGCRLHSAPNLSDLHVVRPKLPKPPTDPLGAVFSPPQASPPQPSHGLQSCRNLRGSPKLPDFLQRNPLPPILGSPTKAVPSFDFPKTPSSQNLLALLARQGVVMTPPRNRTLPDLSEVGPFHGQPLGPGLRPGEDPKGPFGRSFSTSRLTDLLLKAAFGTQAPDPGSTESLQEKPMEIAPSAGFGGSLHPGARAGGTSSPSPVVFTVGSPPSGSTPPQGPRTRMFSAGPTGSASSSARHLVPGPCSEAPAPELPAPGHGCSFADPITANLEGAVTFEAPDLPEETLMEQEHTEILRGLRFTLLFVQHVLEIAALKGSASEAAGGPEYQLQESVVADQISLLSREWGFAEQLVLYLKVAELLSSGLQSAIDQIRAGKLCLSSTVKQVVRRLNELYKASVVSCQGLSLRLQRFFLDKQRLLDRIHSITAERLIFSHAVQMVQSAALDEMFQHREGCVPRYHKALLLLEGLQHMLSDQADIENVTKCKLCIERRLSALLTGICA

`COc1cnc(Nc2cccc(S(N)(=O)=O)c2)nc1N1CCN(c2ccccc2)C(=O)C1` has a remaining binding of 67% (binding; competition with immobilised ligand; 1 µM).
With `CN(C)c1ncc(F)c(-c2cnn3ncccc23)n1` the remaining binding was 80% (binding; 1 µM).
With `O=C(c1ccc(Nc2ncc(Cl)c(-c3cc4ccccc4s3)n2)cc1)N1CCC(N2CCCC2)CC1` the remaining binding was 1.8% (binding; competition with immobilised ligand; 1 µM).
For `O=C(NCC1CCOCC1)c1n[nH]cc1NC(=O)c1c(F)cccc1F`, the remaining binding was 86% (binding; competition with immobilised ligand; 1 µM).
With `Nc1ncc2c(n1)-c1c([nH]c3ccc(C#CC4CC4)cc13)CCCC2` the remaining binding was 92% (binding; competition with immobilised ligand; 1 µM).
`c1cncc(-c2cccc(Nc3nccc(NC4CCCCC4)n3)c2)c1` has a remaining binding of 100% (binding; competition with immobilised ligand; 10 µM).
With `C[C@@H]1CN(c2cc(-c3nn(C)c4ccc(OC5(C)CC5)cc34)ncn2)C[C@H](C)O1` the remaining binding was 76% (cell-free assay; competition with immobilised ligand; 1 µM).
`Cc1cnn2ncc(-c3ccnc(N(C)C)n3)c2c1` has a remaining binding of 100% (binding; 1 µM).
`O=C(c1ccc(Nc2ncc(Cl)c(-c3ccc(Cl)s3)n2)cc1)N1CCC(N2CCCC2)CC1` has a remaining binding of 1.8% (binding; competition with immobilised ligand; 1 µM).
For `N[C@H]1CCN(c2nccc(-c3cnn4ncccc34)n2)C1`, the remaining binding was 100% (binding; 1 µM).
`CN(C)C(=O)Cn1cc(-c2nc([C@@](C)(c3ccc(-c4cnc(N)nc4)cc3)C3CC3)no2)cn1` gave a remaining binding of 77% (cell-free assay; competition with immobilised ligand; 1 µM).
The remaining binding of `CN(C)c1nccc(-c2cnc3ncccn23)n1` is reported as 71% (binding; 1 µM).
The remaining binding of `COc1cnc(Nc2cccc(S(N)(=O)=O)c2)nc1N1CCN(c2ccccc2)CC1` is reported as 73% (binding; competition with immobilised ligand; 1 µM).
`CCS(=O)(=O)c1cc2cc(C[C@](O)(CC(C)(C)c3ccc(F)cc3C(N)=O)C(F)(F)F)[nH]c2cn1` has a remaining binding of 100% (cell-free assay; competition with immobilised ligand; 1 µM).
The remaining binding of `CNC(=O)c1ccccc1Nc1cc(Nc2ccc(N3CCOCC3)cc2OC)ncc1C(F)(F)F` is reported as < 10% (binding; competition with immobilised ligand; 1 µM).
For `COc1ccc2c(O[C@@H]3C[C@H]4C(=O)N[C@]5(C(=O)O)CC5/C=C\CCCCC[C@H](NC(=O)OC5CCCC5)C(=O)N4C3)cc(-c3csc(NC(=O)C(C)C)n3)nc2c1C` (stereo partly drawn), the remaining binding was 93% (cell-free assay; competition with immobilised ligand; 1 µM).
The remaining binding of `CN(CCCC(F)(F)F)c1nccc(-c2cnn3ncccc23)n1` is reported as 79% (binding; 1 µM).
`O=C1CCc2cc(Nc3cc(OC4CCOCC4)c([N+](=O)[O-])cc3Cl)ccc2N1` has a remaining binding of 87% (cell-free assay; competition with immobilised ligand; 1 µM).
With `C[C@H]1CCN(c2nccc(-c3cnn4ncccc34)n2)C1` the remaining binding was 85% (binding; 1 µM).
The remaining binding of `O=C(NCCCN1CCOCC1)c1ccc(Nc2nccc(-c3cc4ccccc4s3)n2)cc1` is reported as 52% (binding; competition with immobilised ligand; 1 µM).
`CN(C)CC#Cc1ccc(OCCCc2sc(N3CCc4cccc(C(=O)Nc5nc6ccccc6s5)c4C3)nc2C(=O)O)c(F)c1` has a remaining binding of 100% (cell-free assay; competition with immobilised ligand; 1 µM).
